Common to all, as to format: functional
For one experiment, the system named is Staphylococcus aureus. Kind of experiment: Antimicrobial activity against Staphylococcus aureus ATCC 6538 after 24 hrs by dilution susceptibility assay. Particulars: ATCC 6538, 24 h. The procedure, abridged:
(§1)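 Broth microdilution MIC per CLSI recommendations, ATCC strains, 96-well format, no agitation; inoculum 2 × 10⁵ bacterial cells per well; incubated 24 h at 37 °C; MIC as average of 3 independent experiments.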

A further experiment has as its system Escherichia coli. Put plainly: Antimicrobial activity against Escherichia coli […] after 24 hrs by dilution susceptibility assay. The procedure, abridged: as §1
The subject of another experiment is Bacillus subtilis. Put plainly: Antimicrobial activity against Bacillus subtilis ATCC 11229 after 24 hrs by dilution susceptibility assay. Particulars: ATCC 11229, 24 h. In a few lines:
as §1

Structures are written as SMILES. In brackets after ≈: the same amount, converted by molar mass.

As for `CCCCC(=O)/C=C(\O)c1cccnc1`, the minimal inhibitory concentration (MIC) was found to be 95.5 µg/mL (≈ 465 µM) in the experiment on Staphylococcus aureus, 95.4 µg/mL (≈ 465 µM) with Escherichia coli and 95.4 µg/mL (≈ 465 µM) in the experiment with Bacillus subtilis.

In the case of `O=C(/C=C(\O)c1ccccn1)c1ccccc1`, the MIC was 47.4 µg/mL (≈ 210 µM) in the experiment with Staphylococcus aureus, 24.1 µg/mL (≈ 107 µM) against Escherichia coli and 24.5 µg/mL (≈ 109 µM) against Bacillus subtilis.

For `CCCCC(=O)/C=C(\O)c1ccccn1`, the values for the MIC with Staphylococcus aureus, in the experiment with Escherichia coli and against Bacillus subtilis were 96.5 µg/mL (≈ 470 µM), 47.7 µg/mL (≈ 232 µM) and 48.1 µg/mL (≈ 235 µM), respectively.

Consider `CCC(=O)/C=C(\O)c1ccccn1`, for which the values for the MIC against Staphylococcus aureus, in the experiment with Escherichia coli and in the experiment with Bacillus subtilis were 23.6 µg/mL (≈ 133 µM), 195 µg/mL (≈ 1100 µM) and 211 µg/mL (≈ 1190 µM), respectively.

In the case of `O=C(/C=C(\O)c1cccnc1)c1ccccc1`, the minimal inhibitory concentration (MIC) with Staphylococcus aureus stood at 95.1 µg/mL (≈ 422 µM); against Escherichia coli, 95.8 µg/mL (≈ 425 µM); against Bacillus subtilis, 94.6 µg/mL (≈ 420 µM).

Consider `CC(=O)/C=C(\O)c1cccnc1`, for which the MIC in the experiment on Staphylococcus aureus is 392 µg/mL (≈ 2400 µM); in the experiment on Escherichia coli, 402 µg/mL (≈ 2460 µM); in the experiment with Bacillus subtilis, 397 µg/mL (≈ 2430 µM).

Consider `CCC(=O)C(C)C(=O)c1ccccn1` (stereo unspecified), for which the MIC with Staphylococcus aureus is 758 µg/mL (≈ 3960 µM); in the experiment with Escherichia coli, 391 µg/mL (≈ 2040 µM); against Bacillus subtilis it was 786 µg/mL (≈ 4110 µM).

Take `CC(=O)/C=C(\O)c1ccccn1`: the MIC against Staphylococcus aureus was found to be 46.9 µg/mL (≈ 287 µM); against Escherichia coli it was 379 µg/mL (≈ 2320 µM); against Bacillus subtilis, 190 µg/mL (≈ 1160 µM).

On to `CCC(=O)/C=C(\O)c1cccnc1`, for which the MIC in the experiment with Staphylococcus aureus turned out to be 380 µg/mL (≈ 2150 µM); in the experiment on Escherichia coli, 379 µg/mL (≈ 2140 µM); with Bacillus subtilis, 374 µg/mL (≈ 2110 µM).

Turning to `CCCC(=O)/C=C(\O)c1ccccn1`, the results for the MIC with Staphylococcus aureus, in the experiment on Escherichia coli and against Bacillus subtilis were 192 µg/mL (≈ 1000 µM), 97.8 µg/mL (≈ 512 µM) and 97.2 µg/mL (≈ 509 µM), respectively.

`CCCC(=O)/C=C(\O)c1cccnc1`: the MIC against Staphylococcus aureus was 193 µg/mL (≈ 1010 µM); against Escherichia coli, 94.1 µg/mL (≈ 492 µM); against Bacillus subtilis, 200 µg/mL (≈ 1050 µM).

`CC1(C)S[C@@H]2[C@H](NC(=O)[C@H](N)c3ccccc3)C(=O)N2[C@H]1C(=O)O` [AMPICILLIN]: the MIC turned out to be 3.19 µg/mL (≈ 9.13 µM) against Staphylococcus aureus, 6.99 µg/mL (≈ 20 µM) against Escherichia coli and 12.5 µg/mL (≈ 35.7 µM) with Bacillus subtilis.

Usually MIC stands for the lowest concentration that inhibits growth of the organism.

Source of the values: ChEMBL document CHEMBL1152963, “Synthesis and antimicrobial activity of 4-hydroxy-4-(pyridyl)alk-3-en-2-ones” (2009).
